High-throughput results deposited in PubChem by The Scripps Research Institute Molecular Screening Center.
LEDGF integ inh = blocks HIV-1 LEDGF/p75-dependent DNA integration | TR-FRET IN-LEDGF/p75 DNA integration, Eu/Cy5 | inhibition, % at 3.7 µM | 370,000 tested, 0.64% active | AID 743269;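 active = inhibition above the screen-wide mean plus 3 SD, cut at about 13% in these data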;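 also: signal is the Cy5 over europium emission ratio at 671 and 618 nm; 0% = plate median of compound wells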
UHRF1 binding = blocks human UHRF1 binding to methylated DNA | AID 687016 | UHRF1 binding to methylated oligo, TR-FRET | 370,000 tested, 0.75% active | inhibition, % at 4.4 µM | Q96T88; in the data active = inhibition above about 21%;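 also: UHRF1 SRA domain binding a hemimethylated CpG hairpin DNA probe; 0% = median of test compound wells and 100% = reference inhibitor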
MBD2 DNA inh = inhibitors of human MBD2 binding to methylated oligonucleotide; TR-FRET; 370,000 tested, 0.31% active; inhibition, % at 4.4 µM; AID 686964; Q9UBB5; in the data active = inhibition above about 13%
RBBP9 inh = inhibitors of human serine hydrolase RBBP9 | O75884 | recombinant RBBP9, FP-Rh probe fluorescence polarization | inhibition, % at 7.94 µM | 220,000 tested, 0.2% active;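 active = inhibition above the campaign mean of all tested compounds plus 3 SD, cut at about 14% in these data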;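 also: plate controls were DMSO wells with RBBP9 for no effect and wells lacking RBBP9 protein for full effect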
Target sequence (O75884 whole entry, looked up): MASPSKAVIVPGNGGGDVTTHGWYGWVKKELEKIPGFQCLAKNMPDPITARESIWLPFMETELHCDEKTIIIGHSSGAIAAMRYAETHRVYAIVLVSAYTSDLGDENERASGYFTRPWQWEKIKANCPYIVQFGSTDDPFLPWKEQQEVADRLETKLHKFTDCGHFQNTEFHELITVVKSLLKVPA
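system = RBBP9 protein | input = RBBP9 at 2.5 µM in dispensed solution, before mixing | measured by = fluorescence polarization (mP), excitation 525 nm, emission 598 nm | incubation = enzyme-compound preincubation 30 min, then probe labeling 45 min, 25 °C | buffer or medium = Tris-NaCl-Pluronic buffer, pH 8.0 | compound = single dose 7.94 µM | also added = FP-Rh probe, 375 nM dispensing solution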
ABHD5-PLIN5 inh = inhibitors of human ABHD5-perilipin-5 interaction; Q00G26+Q8WTS1; Split G. princeps luciferase complementation, luminescence, 4 h; inhibition, % at 4 µM; 360,000 tested, 0.78% active;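 active = inhibition above the mean inhibition across every tested compound plus 3 SD, cut at about 22% in these data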;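 also: 0% = DMSO only wells and the 100% control is not disclosed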
PRMT1 inh = inhibitors of human PRMT1; AID 652257; recombinant PRMT1, activity-based probe fluorescence polarization; inhibition, % at 2.79 µM; Q99873; 370,000 tested, 1.3% active;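 active = inhibition above about 21% made by adding two undisclosed values, limit read from the data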
Target sequence (Q99873 whole entry, looked up): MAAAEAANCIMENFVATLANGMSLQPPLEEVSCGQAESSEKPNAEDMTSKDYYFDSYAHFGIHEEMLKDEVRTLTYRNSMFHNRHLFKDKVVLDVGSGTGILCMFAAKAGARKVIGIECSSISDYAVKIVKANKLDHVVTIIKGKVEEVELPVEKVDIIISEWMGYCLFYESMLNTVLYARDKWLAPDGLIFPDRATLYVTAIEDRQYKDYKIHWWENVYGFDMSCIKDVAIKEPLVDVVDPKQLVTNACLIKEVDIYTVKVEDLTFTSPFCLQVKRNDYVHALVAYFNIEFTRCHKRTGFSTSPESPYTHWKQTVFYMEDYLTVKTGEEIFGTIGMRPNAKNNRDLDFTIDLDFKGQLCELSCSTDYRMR
* = called active by the depositor. Rows were chosen to be rich in hits. Some 3.1% of all compounds tested hit in one or more screens of this group.

c1cc2c(cc1C1=NNC(=NC3CC3)SC1)OCCO2 was read as LEDGF integ inh -2.5, UHRF1 binding 1.9, MBD2 DNA inh 4.5, RBBP9 inh -3.6, ABHD5-PLIN5 inh -20.8 and PRMT1 inh 46.3*.
`CCN(CC1COc2ccccc2O1)S(=O)(=O)c1ccc(C)cc1` (configuration not stated) gave LEDGF integ inh 3.8, UHRF1 binding 25.6*, MBD2 DNA inh 8.6, RBBP9 inh 2.4, ABHD5-PLIN5 inh -3.8 and PRMT1 inh 0.6.
For COC(=O)[C@]12C[C@H](CC(=O)NCc3cccs3)C(=O)N(Cc3ccc(Cl)cc3Cl)C1=C[C@H](C(C)(C)C)O[C@@H]2C the results were LEDGF integ inh -1.7, UHRF1 binding 1.1, MBD2 DNA inh 3.8 and PRMT1 inh 1.3.
Screening CC1(C)N([O-])C(c2ccccc2)=C[N+](=O)C1(C)C returned LEDGF integ inh -2.1, UHRF1 binding 7.6, MBD2 DNA inh -0.6, RBBP9 inh -2.8, ABHD5-PLIN5 inh 2.4 and PRMT1 inh 3.1.
`Cc1ccc(N(C)S(=O)(=O)c2ccc(-c3cnc(C4CC4)o3)cc2)cc1` gave LEDGF integ inh 1.5, UHRF1 binding 22.5*, MBD2 DNA inh 5.5, ABHD5-PLIN5 inh 3.8 and PRMT1 inh 1.5.
Screening CCn1c(CCNC(=O)c2cccs2)nnc1SCC(=O)c1ccc(OC)cc1 returned LEDGF integ inh 2.2, UHRF1 binding 4.3, MBD2 DNA inh 3.3, RBBP9 inh -0.1, ABHD5-PLIN5 inh -8.9 and PRMT1 inh 22.4*.
Screening Cc1cc(C(=O)OCC(=O)N2CCC(C)CC2)c2ccccc2n1 returned LEDGF integ inh 34.9*, UHRF1 binding 1.7, MBD2 DNA inh -2.4, ABHD5-PLIN5 inh -11.2 and PRMT1 inh -3.8.
`Cc1nc(-c2ccccc2)sc1-c1ccnn1C` gave LEDGF integ inh -9.0, UHRF1 binding 43.0*, MBD2 DNA inh 2.1, RBBP9 inh -7.2, ABHD5-PLIN5 inh -4.9 and PRMT1 inh -0.5.
`O=C1N=C(c2ccccc2)S/C1=C\c1cccs1` gave LEDGF integ inh -7.6, UHRF1 binding -12.1, MBD2 DNA inh -0.6, RBBP9 inh 2.3, ABHD5-PLIN5 inh -14.0 and PRMT1 inh 21.5*.
C[C@]12CC[C@@H]3c4cc(O)c(O)cc4CC[C@H]3[C@@H]1CC[C@@H]2O was read as LEDGF integ inh -5.8, UHRF1 binding 0.1, MBD2 DNA inh -3.2, RBBP9 inh 23.9*, ABHD5-PLIN5 inh 21.1 and PRMT1 inh 33.2*.
`C[C@@H]1CN([C@@H](C)CO)C(=O)c2cc(C#CC3CCCCC3)cnc2O[C@@H]1CN(C)S(=O)(=O)c1ccc(F)cc1` gave LEDGF integ inh 3.0, UHRF1 binding 21.5*, MBD2 DNA inh 11.3, ABHD5-PLIN5 inh 5.3 and PRMT1 inh -1.7.
For COc1cc(NC(=O)C/C(C)=N/NC(=O)Cc2ccccc2)c(OC)cc1Cl the results were LEDGF integ inh -3.0, UHRF1 binding 0.4, MBD2 DNA inh 3.3, RBBP9 inh -9.5, ABHD5-PLIN5 inh 12.9 and PRMT1 inh 4.4.
`COc1ccc(-c2nnc(SCC(=O)N(C)C3CCS(=O)(=O)C3)n2N)cc1OC` (configuration not stated) gave LEDGF integ inh -2.2, UHRF1 binding 42.2*, MBD2 DNA inh 5.8, RBBP9 inh -2.5, ABHD5-PLIN5 inh -2.2 and PRMT1 inh 8.6.
CC1CCCCC1N(C(=O)c1cc(C2CC2)on1)C1CCCCC1 (configuration not stated) was read as LEDGF integ inh 0.2, UHRF1 binding -1.4, MBD2 DNA inh -3.2 and PRMT1 inh 5.3.
Screening Brc1ccc2nc(-c3ccc(CN4CCC5(CC4)CNc4ccccc45)cc3)c(-c3ccccc3)nc2c1 returned LEDGF integ inh -4.9, UHRF1 binding -0.1, MBD2 DNA inh 5.0 and PRMT1 inh -1.6.
For CCOC(=O)C1=C(C)N(c2ccc(OC)cc2)C(=O)/C1=C\c1ccc(O)c(OCC)c1 the results were LEDGF integ inh 4.8, UHRF1 binding -7.3, MBD2 DNA inh -8.0, RBBP9 inh 2.5, ABHD5-PLIN5 inh 14.5 and PRMT1 inh 31.8*.
For CCOC(=O)CCCNC(=O)OC1CC2CC1[C@H]1CCCCN1[C@H]2Cc1ccccc1 (some centres not stated) the results were LEDGF integ inh 4.0, UHRF1 binding -3.0, MBD2 DNA inh 2.3 and PRMT1 inh -3.1.
Screening CC1(C)Cc2c(C#N)c(NCC3CCCO3)nc(-c3ccco3)c2CO1 (configuration not stated) returned LEDGF integ inh -2.1, UHRF1 binding -1.6, MBD2 DNA inh -4.5, RBBP9 inh -5.8, ABHD5-PLIN5 inh 16.2 and PRMT1 inh 16.1.
`COc1ccccc1Cc1c(C(C)(C)C)nc2c3ccccc3ccn12` gave LEDGF integ inh 2.5, UHRF1 binding 22.6*, MBD2 DNA inh 6.2, ABHD5-PLIN5 inh 3.1 and PRMT1 inh 0.8.
For CCCc1nc2sc3ccccc3c(=O)c2c(=O)n1Cc1ccccc1 the results were LEDGF integ inh -1.0, UHRF1 binding -3.5, MBD2 DNA inh 0.8, ABHD5-PLIN5 inh -9.9 and PRMT1 inh -4.8.
For CC1=CC(C)(C)Nc2ccc(OC(=O)C(Cc3ccccc3)N3C(=O)c4ccccc4C3=O)cc21 (configuration not stated) the results were LEDGF integ inh 1.6, UHRF1 binding 0.1, MBD2 DNA inh 4.1, RBBP9 inh 0.6, ABHD5-PLIN5 inh -0.5 and PRMT1 inh 0.6.
Screening c1ccc2oc(C3=NNC(=NC4CC4)SC3)cc2c1 returned LEDGF integ inh 1.7, UHRF1 binding -7.8, MBD2 DNA inh -4.7, RBBP9 inh -8.2, ABHD5-PLIN5 inh -23.3 and PRMT1 inh 35.7*.
`COc1cccc(CN2CCC2(C)C(=O)Nc2cccc3cccnc23)c1OC` (configuration not stated) gave LEDGF integ inh 3.4, UHRF1 binding -3.5, MBD2 DNA inh -6.7, ABHD5-PLIN5 inh -7.1 and PRMT1 inh -5.2.
For C#CCOCCOCCOCCNc1nc(N2CCN(C(=O)CCCCCCCCCCNC(=O)[C@H]([C@@H](C)CC)n3cc(CCCCCN)nn3)CC2)nc(N2CCN(C(=O)CCCCCCCCCCNC(=O)[C@@H]([C@H](C)O)n3cc(C)nn3)CC2)n1 the results were ABHD5-PLIN5 inh 40.9*.
Screening C=CCn1c(Cc2ccccc2)n[nH]c1=S returned LEDGF integ inh 3.2, UHRF1 binding -0.8, MBD2 DNA inh -1.4, RBBP9 inh 3.5, ABHD5-PLIN5 inh -2.9 and PRMT1 inh -2.7.
Screening CCOC(=O)CN1C(=O)N2C[C@H]3CON(C)[C@H]3C[C@H]2c2ccccc21 returned LEDGF integ inh 5.8, UHRF1 binding 46.7*, MBD2 DNA inh -4.0, ABHD5-PLIN5 inh -5.2 and PRMT1 inh -4.4.
Screening CCOCCOC(=O)C1=C(C)Nc2ccc(C)cc2S1 returned LEDGF integ inh -0.3, UHRF1 binding -4.0, MBD2 DNA inh 1.3, RBBP9 inh -4.2, ABHD5-PLIN5 inh -2.4 and PRMT1 inh 20.7.
